Data taken from ChEMBL document CHEMBL1123408, “Influence of alkyl-chain fluorination on the action of mammary tumor inhibiting 2,3-bis(hydroxyphenyl)butanes and 2,3-bis(hydroxyphenyl)but-2-enes” (1986).
Where “and” joins values, the source holds several entries; their conditions need not be identical. Equal entries are not always repeated. Each block holds one compound with its values, some of them ahead of it.

Key:
[1] = target: T1, Estrogen receptor (Mus musculus) (UniProt O08537+P19785); assay: Uterotrophic effect in mice at 5 ug dose; assay type: functional, tissue-based; conditions: Uterus
Summary of the method: (§1)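 Immature female NMRI mice, 20 days old, 10 per group, given daily sc injections of 0.1 mL olive oil solution for 3 days. Uteri removed 24 h after the last dose, fixed in Bouin's solution, washed, dried and weighed. Antiestrogenic testing measured inhibition of estrone-stimulated uterine growth.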

[2] = target: T1, Estrogen receptor (Mus musculus); assay: (§2) Uterotrophic effect in mice at 10 ug dose; assay type: functional, tissue-based; set-up: unit not given here; conditions: Uterus; summary of the method: as §1
[3] = target: T1, Estrogen receptor (Mus musculus); assay: Anti-uterotrophic effect in mice at 5 ug dose; assay type: functional
Summary of the method: (§3)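 Immature female NMRI mice, 20 days old (14.5 ± 1.2 g), randomized into groups of 10. Each received a daily sc injection of compound in 0.1 mL olive oil for 3 days, given together with estrone. Uteri were taken 24 h after the last injection, fixed in Bouin's solution, washed, dried and weighed. The read-out was inhibition of estrone-stimulated uterine growth.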

[4] = target: T1, Estrogen receptor (Mus musculus); assay: Anti-uterotrophic effect in mice at 25 ug dose; assay type: functional; summary of the method: as §3
[5] = target: T1, Estrogen receptor (Mus musculus); assay: Uterotrophic effect in BD2F mice bearing transplantable hormone dependent MXT at 13.84 mg dose; assay type: functional, tissue-based
Summary of the method: (§4)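 MXT-bearing female BD2F1 mice (10 per group) dosed sc in olive oil three times weekly for 6 weeks from the day after tumor transplantation. Uteri excised at sacrifice and dry weight determined; values given as mean ± SD.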

[6] = target: T1, Estrogen receptor (Mus musculus); assay: (§5) Uterotrophic effect in mice at 1000 ug dose; assay type: functional, tissue-based; conditions: Uterus; summary of the method: as §1
[7] = target: T1, Estrogen receptor (Mus musculus); assay: (§6) Uterotrophic effect in mice at 0 ug dose; assay type: functional, tissue-based; set-up: unit not given here; conditions: Uterus; summary of the method: as §1
Mus musculus [8] = species on record: Mus musculus; assay: Relative average tumor wet weight in treated compared to untreated mice at 13.84 mg dose; assay type: functional
Summary of the method: (§7)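 MXT mammary tumor pieces of 1-2 mm³ from syngeneic donors were implanted sc by trocar into female BD2F₁ mice aged 8-10 weeks (20.0 ± 1.7 g), groups of 10. From the next day, compound in olive oil was given sc three times weekly for 6 weeks. Tumor wet weight was measured at the end and expressed as % T/C.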

[9] = target: T1, Estrogen receptor (Mus musculus); assay: Uterotrophic effect in mice at 0.1 ug dose; assay type: functional, tissue-based; set-up: unit not given here; conditions: Uterus; summary of the method: as §1
[10] = target: T1, Estrogen receptor (Mus musculus); assay: Uterotrophic effect in mice at 25 ug dose; assay type: functional, tissue-based; set-up: unit not given here; conditions: Uterus; summary of the method: as §1
[11] = target: T1, Estrogen receptor (Mus musculus); assay: Uterotrophic effect in mice at 500 ug dose; assay type: functional, tissue-based; set-up: unit not given here; conditions: Uterus; summary of the method: as §1
Mus musculus [12] = species on record: Mus musculus; assay: Relative average tumor wet weight in treated compared to untreated mice at 2.77 mg dose; assay type: functional
Summary of the method: (§8)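 Syngeneic female BD2F1 mice (8–10 weeks) received sc trocar implants of 1–2-mm³ MXT tumor pieces, 10 per group. Treatment began the next day: sc doses in olive oil (solution or suspension), three times weekly for 6 weeks. Tamoxifen-treated control group included. Tumor wet weight measured at sacrifice; expressed as % T/C versus untreated controls.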

[13] = target: T1, Estrogen receptor (Mus musculus); assay: (§9) Uterotrophic effect in mice at 100 ug dose; assay type: functional, tissue-based; conditions: Uterus; summary of the method: as §1
[14] = target: T1, Estrogen receptor (Mus musculus); assay: as §9; assay type: functional, tissue-based; set-up: unit not given here; conditions: Uterus; summary of the method: as §1
[15] = target: T1, Estrogen receptor (Mus musculus); assay: (§10) Uterotrophic effect in mice at 1 ug dose; assay type: functional, tissue-based; set-up: unit not given here; conditions: Uterus; summary of the method: as §1
[16] = target: T1, Estrogen receptor (Mus musculus); assay: Uterotrophic effect in BD2F mice bearing transplantable hormone dependent MXT at 2.77 mg dose; assay type: functional, tissue-based; summary of the method: as §4
[17] = target: T1, Estrogen receptor (Mus musculus); assay: as §6; assay type: functional, tissue-based; set-up: unit not given here; conditions: Uterus; summary of the method: as §1; remark: listed apart in the source
[18] = target: T1, Estrogen receptor (Mus musculus); assay: Uterotrophic effect in BD2F mice bearing transplantable hormone dependent MXT at 0.8 mg dose; assay type: functional, tissue-based; summary of the method: as §4
[19] = target: T1, Estrogen receptor (Mus musculus); assay: Uterotrophic effect in BD2F mice bearing transplantable hormone dependent MXT at 4 mg dose; assay type: functional, tissue-based; summary of the method: as §4
Mus musculus [20] = species on record: Mus musculus; assay: Relative average tumor wet weight in treated compared to untreated mice at 0.8 mg dose; assay type: functional; summary of the method: as §7
Mus musculus [21] = species on record: Mus musculus; assay: Relative average tumor wet weight in treated compared to untreated mice at 4 mg dose; assay type: functional; summary of the method: as §8
[22] = target: T1, Estrogen receptor (Mus musculus); assay: Uterotrophic effect in BD2F mice bearing transplantable hormone dependent MXT at 13.80 mg dose; assay type: functional, tissue-based; conditions: Uterus; summary of the method: as §4
[23] = target: T1, Estrogen receptor (Mus musculus); assay: as §5; assay type: functional, tissue-based; set-up: unit not given here; conditions: Uterus; summary of the method: as §1
[24] = target: T1, Estrogen receptor (Mus musculus); assay: as §9; assay type: functional, tissue-based; set-up: unit not given here; conditions: Uterus; summary of the method: as §1; remark: listed apart in the source
[25] = target: T1, Estrogen receptor (Mus musculus); assay: as §2; assay type: functional, tissue-based; conditions: Uterus; summary of the method: as §1
Mus musculus [26] = species on record: Mus musculus; assay: Relative average tumor wet weight in treated compared to untreated mice at 2.76 mg dose; assay type: functional; summary of the method: as §8
[27] = target: T1, Estrogen receptor (Mus musculus); assay: Anti-uterotrophic effect in mice at 500 ug dose; assay type: functional; summary of the method: as §3
Mus musculus [28] = species on record: Mus musculus; assay: Relative average tumor wet weight in treated compared to untreated mice at 13.80 mg dose; assay type: functional; summary of the method: as §7
[29] = target: T1, Estrogen receptor (Mus musculus); assay: Uterotrophic effect in BD2F mice bearing transplantable hormone dependent MXT at 2.76 mg dose; assay type: functional, tissue-based; conditions: Uterus; summary of the method: as §4
Rattus norvegicus [30] = assay: Percent progression in DMBA-Induced Hormone-Dependent Mammary Carcinoma in rats at 36 mg/kg dose; assay type: functional
Rattus norvegicus [31] = assay: Percent change in total tumor area in DMBA-Induced Hormone-Dependent Mammary Carcinoma rats at 18 mg/kg dose; assay type: functional
Rattus norvegicus [32] = assay: Percent change in total tumor area in DMBA-Induced Hormone-Dependent Mammary Carcinoma rats at 36 mg/kg dose; assay type: functional
[33] = target: T1, Estrogen receptor (Mus musculus); assay: as §10; assay type: functional, tissue-based; conditions: Uterus; summary of the method: as §1
Rattus norvegicus [34] = assay: Percent unchanged tumors in DMBA-Induced Hormone-Dependent Mammary Carcinoma in rats at 36 mg/kg dose; assay type: functional
Rattus norvegicus [35] = assay: Percent change in body weight in DMBA-Induced Hormone-Dependent Mammary Carcinoma rats at 72 mg/kg dose; assay type: functional
Rattus norvegicus [36] = assay: Initial tumor number in DMBA-Induced Hormone-Dependent Mammary Carcinoma in rats at 18 mg/kg dose; assay type: functional
Rattus norvegicus [37] = assay: Initial tumor number in DMBA-Induced Hormone-Dependent Mammary Carcinoma in rats at 72 mg/kg dose; assay type: functional
Rattus norvegicus [38] = assay: Final tumor number in DMBA-Induced Hormone-Dependent Mammary Carcinoma in rats at 72 mg/kg dose; assay type: functional
Rattus norvegicus [39] = assay: Final tumor number in DMBA-Induced Hormone-Dependent Mammary Carcinoma in rats at 36 mg/kg dose; assay type: functional
Rattus norvegicus [40] = assay: Percent unchanged tumors in DMBA-Induced Hormone-Dependent Mammary Carcinoma in rats at 72 mg/kg dose; assay type: functional
Rattus norvegicus [41] = assay: Percent complete remission in DMBA-Induced Hormone-Dependent Mammary Carcinoma in rats at 18 mg/kg dose; assay type: functional
Rattus norvegicus [42] = assay: Percent change in total tumor area in DMBA-Induced Hormone-Dependent Mammary Carcinoma rats at 72 mg/kg dose; assay type: functional
Rattus norvegicus [43] = assay: Final tumor number in DMBA-Induced Hormone-Dependent Mammary Carcinoma in rats at 18 mg/kg dose; assay type: functional
Rattus norvegicus [44] = assay: Percent change in body weight in DMBA-Induced Hormone-Dependent Mammary Carcinoma rats at 36 mg/kg dose; assay type: functional
Rattus norvegicus [45] = assay: Percent unchanged tumors in DMBA-Induced Hormone-Dependent Mammary Carcinoma in rats at 18 mg/kg dose; assay type: functional
Rattus norvegicus [46] = assay: Percent partial remission in DMBA-Induced Hormone-Dependent Mammary Carcinoma in rats at 18 mg/kg dose; assay type: functional
Rattus norvegicus [47] = assay: Percent progression in DMBA-Induced Hormone-Dependent Mammary Carcinoma in rats at 18 mg/kg dose; assay type: functional
Rattus norvegicus [48] = assay: Percent complete remission in DMBA-Induced Hormone-Dependent Mammary Carcinoma in rats at 36 mg/kg dose; assay type: functional
Rattus norvegicus [49] = assay: Percent partial remission in DMBA-Induced Hormone-Dependent Mammary Carcinoma in rats at 72 mg/kg dose; assay type: functional
Rattus norvegicus [50] = assay: Percent progression in DMBA-Induced Hormone-Dependent Mammary Carcinoma in rats at 72 mg/kg dose; assay type: functional
Rattus norvegicus [51] = assay: Initial tumor number in DMBA-Induced Hormone-Dependent Mammary Carcinoma in rats at 36 mg/kg dose; assay type: functional
[52] = target: T1, Estrogen receptor (Mus musculus); assay: Uterotrophic effect in mice at 5000 ug dose; assay type: functional, tissue-based; conditions: Uterus, in the assay text read “50 ug” for “5000 ug”; summary of the method: as §1
Rattus norvegicus [53] = assay: Percent partial remission in DMBA-Induced Hormone-Dependent Mammary Carcinoma in rats at 36 mg/kg dose; assay type: functional
Rattus norvegicus [54] = assay: Percent complete remission in DMBA-Induced Hormone-Dependent Mammary Carcinoma in rats at 72 mg/kg dose; assay type: functional
Rattus norvegicus [55] = assay: Percent change in body weight in DMBA-Induced Hormone-Dependent Mammary Carcinoma rats at 18 mg/kg dose; assay type: functional

T1 sequence (O08537 whole entry, looked up): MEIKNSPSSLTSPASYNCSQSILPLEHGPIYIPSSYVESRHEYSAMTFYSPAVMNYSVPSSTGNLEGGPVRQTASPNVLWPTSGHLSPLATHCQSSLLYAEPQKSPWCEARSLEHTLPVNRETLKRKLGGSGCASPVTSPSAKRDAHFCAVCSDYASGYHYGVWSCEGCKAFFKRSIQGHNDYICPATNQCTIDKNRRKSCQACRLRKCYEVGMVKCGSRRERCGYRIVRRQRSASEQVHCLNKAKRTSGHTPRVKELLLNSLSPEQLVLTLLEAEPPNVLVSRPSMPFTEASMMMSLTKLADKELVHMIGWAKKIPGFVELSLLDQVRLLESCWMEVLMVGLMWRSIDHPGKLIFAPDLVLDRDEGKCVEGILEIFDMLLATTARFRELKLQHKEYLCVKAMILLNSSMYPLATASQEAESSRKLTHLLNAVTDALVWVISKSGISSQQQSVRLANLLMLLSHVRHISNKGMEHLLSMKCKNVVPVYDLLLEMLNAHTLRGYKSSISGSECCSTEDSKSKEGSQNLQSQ
T1 sequence (P19785 whole entry, looked up): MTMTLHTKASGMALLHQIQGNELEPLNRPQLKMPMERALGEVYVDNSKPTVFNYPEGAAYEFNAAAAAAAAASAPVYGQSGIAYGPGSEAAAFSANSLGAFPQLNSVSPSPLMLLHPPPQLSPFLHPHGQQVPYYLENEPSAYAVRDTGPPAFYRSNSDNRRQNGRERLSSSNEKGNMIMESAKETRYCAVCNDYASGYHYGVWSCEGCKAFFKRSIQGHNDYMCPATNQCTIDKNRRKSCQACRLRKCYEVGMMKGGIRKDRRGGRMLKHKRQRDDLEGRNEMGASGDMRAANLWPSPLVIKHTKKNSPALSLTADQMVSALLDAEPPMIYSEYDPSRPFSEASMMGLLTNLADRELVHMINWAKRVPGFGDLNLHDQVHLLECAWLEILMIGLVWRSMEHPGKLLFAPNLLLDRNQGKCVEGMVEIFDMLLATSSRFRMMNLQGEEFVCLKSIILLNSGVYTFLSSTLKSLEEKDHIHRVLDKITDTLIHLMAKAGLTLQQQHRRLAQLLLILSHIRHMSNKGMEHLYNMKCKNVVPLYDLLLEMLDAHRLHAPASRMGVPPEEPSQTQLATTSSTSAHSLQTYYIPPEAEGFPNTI

Effect [1]: 33.6
Effect [2]: 28
inhibition [3]: 23.8%
inhibition [4]: 14.1%
Uterus effect [5]: 77.6
Effect [6]: 34.8
Effect [7]: 11.8
Effect [9]: 17.7
Effect [10]: 36
Effect [11]: 56.5
Effect [13]: 42.2
Effect [14]: 45.1
Effect [15]: 22.6
Uterus effect [16]: 79.9
Effect [17]: 14.8
Structure (SMILES): C[C@H](c1ccc(O)cc1)[C@@H](C)c1ccc(O)cc1
TC (Mus musculus [8]): 23.1%
TC (Mus musculus [12]): 68.5%

Effect [2]: 35.4
Uterus effect [18]: 136
Effect [7]: 10.8
Uterus effect [19]: 188
Effect [9]: 46.9
Effect [15]: 42.5
Structure (SMILES): Oc1ccc([C@H]([C@H](c2ccc(O)cc2)C(F)(F)F)C(F)(F)F)cc1
TC (Mus musculus [20]): 21.3%
TC (Mus musculus [21]): 7.2%

Effect [1]: 37.2
Effect [22]: 88.4
Effect [23]: 12.8
Effect [7]: 13.3
Effect [24]: 13.8
Effect [10]: 42.3
Effect [25]: 12.2
Effect [11]: 33.1
Effect [14]: 43.5
inhibition [27]: 27.2%
Effect [29]: 80.7
Effect [17]: 12.9
Structure (SMILES): C/C(=C(/C)c1cccc(O)c1)c1cccc(O)c1
TC (Mus musculus [26]): 88%
TC (Mus musculus [28]): 69.9%

Effect [1]: 36.5
Effect [2]: 12.4
Effect [23]: 13.1
Effect [33]: 11.7
Effect ([5]; Uterus): 73.5
Effect [7]: 11.9
Effect [24]: 12.6
Effect [9]: 38.5 [middle of 4 runs]
Effect [11]: 29
Effect [52]: 34.3
Effect [29]: 86.9
Effect [17]: 11.2 and 9.9 and 10.5
Structure (SMILES): C[C@H](c1cccc(O)c1)[C@@H](C)c1cccc(O)c1
Tumors (Rattus norvegicus [30]): 24%
Change in tumor area % (Rattus norvegicus [31]): 188%
Change in tumor area % (Rattus norvegicus [32]): 105%
Tumors (Rattus norvegicus [34]): 38%
Change in weight (Rattus norvegicus [35]): 0.9%
No. of tumors (Rattus norvegicus [36]): 21
No. of tumors (Rattus norvegicus [37]): 26
No. of tumors (Rattus norvegicus [38]): 22
No. of tumors (Rattus norvegicus [39]): 12
Tumors (Rattus norvegicus [40]): 16%
Tumors (Rattus norvegicus [41]): 14%
Change in tumor area % (Rattus norvegicus [42]): 6%
No. of tumors (Rattus norvegicus [43]): 16
Change in weight (Rattus norvegicus [44]): 1.6%
Tumors (Rattus norvegicus [45]): 24%
Tumors (Rattus norvegicus [46]): 11%
Tumors (Rattus norvegicus [47]): 51%
Tumors (Rattus norvegicus [48]): 29%
Tumors (Rattus norvegicus [49]): 25%
TC (Mus musculus [8]): 66.5%
Tumors (Rattus norvegicus [50]): 25%
No. of tumors (Rattus norvegicus [51]): 22
TC (Mus musculus [12]): 106%
Tumors (Rattus norvegicus [53]): 9%
Tumors (Rattus norvegicus [54]): 34%
Change in weight (Rattus norvegicus [55]): 2.4%
